# Results reported in the RNAGym collection of RNA variant scans (doi:10.1126/science.aae0568).
# Variants at the floor of the assay were thinned out.
# B1: tRNA (parent)
# chain: GUUCCGUUGGCGUAAUGGUAACGCGUCUCCCUCCUAAGGAGAAGACUGCGGGUUCGAGUCCCGUACGGAACG
# Variants of: B1
# Experiment: yeast fitness relative to wild type (ratio to wild type); higher = fitter; tRNA-Arg(CCU), competitive growth, 37 C, YPD
# In short: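 For this measurement, the tRNA-Arg(CCU) gene was varied by chemical synthesis at a 3% per-site mutation rate across 69 sites, and each variant was placed at the native genomic locus in Saccharomyces cerevisiae. The pooled strains went through a 24-hour competition in YPD at 37°C in six parallel replicates, with amplicons from start and end populations read by 100-nucleotide paired-end sequencing. Darwinian fitness relative to wild type followed from the change in each genotype's frequency. Genotypes needed ≥ 100 starting reads, and estimates < 0.5 were set to 0.5.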
row,Variant,yeast fitness
1,GUUGCGAUCGCGUAAUCGUAACGCGUCUCCCUCCUAAGGAGAAGACUACGGGUUCGAGUCCCGUACGGAACG [C4G U7A G9C G17C G48A],≤ 0.5
2,GUUGCGCUGGCGUAAUGGUAACGCGUAUCCCUCCUAAGGAGAUGACUGCGGGUUCGAGGCCCGUACGGAACG [C4G U7C C27A A43U U59G],≤ 0.5
3,GUUGCGCUGGCGUAAUGGUAACGCGUCUCCCUCCUAAGGAACAGACUGCCGGUUCGAGUCCCGUACGGAGCG [C4G U7C G41A A42C G50C A70G],≤ 0.5
4,GUUGCGCUGGCGUCAUGGUAACGCGUCUCUCUCCUAAGGUGAAGACUGUGGGUUCGAGUCCCGUACGGAACG [C4G U7C A14C C30U A40U C49U],≤ 0.5
5,GUUGCGUUGGCGUAAUGGUAACGCGUCUCCCUCCUAAGGAGAAGACUGCAGGUUUGAGUCCCGUACGGAACG [C4G G50A C55U],≤ 0.5
6,GUUGCGAUGCCGUAAUGGUCACGCGUCUCCCUCCUAAGGAGAAGAGUGCGGGUUCGAGUCCCGUACGGAACG [C4G U7A G10C A20C C46G],≤ 0.5
7,GUUGCGGUGGCGUAAUGGUAACGCGUCUCCCUCCUAAGGAGAAGACUGCGGGUUCGAGUCCCGUACGGAACG [C4G U7G],0.642
8,GUUGCGCUGGCGUAAUGGUAAUGCGUCUCCCUCCGAAGGAGAAGACUGCGGGUUCGAGUCACGUACGGAACG [C4G U7C C22U U35G C61A],≤ 0.5
9,GUUGCGUCGGCGUAAAGGUACCGGGUCUCCCUCCUAUGGAGAAGACUGCGGGUUUGAGUCCCGUACGGAACG [C4G U8C U16A A21C C24G A37U C55U],≤ 0.5
10,GUUGCGUCGGCGUAAUGGUAGCGCGUCUCCCUCCUAAGGAGAAGACUGCGGGUUCGAGUCCCGUACGGAACG [C4G U8C A21G],0.605
11,GUUGCGGUGGCGUAAUGGUACCGCGUCUCCCUCCUAAGGAGAAGACUGCGGGUUCGAGUCCCGUACGGAACG [C4G U7G A21C],≤ 0.5
12,GUUGCGUAGGCAUAAUGGUAACGCGUCUCCCUCCUAAGGAGAAGACUGCGGGUUCGAGUCCCGUACGGAACG [C4G U8A G12A],0.6
13,GUUGCGGUGGCGGAAUGGUUACGCGUCUCCAUCGUAAGGAGCAGACUGCGGGUUCGAGUCCCGUACGGAACG [C4G U7G U13G A20U C31A C34G A42C],≤ 0.5
14,GUUGCGUUGGCGUAAUGGUAACGCGUCUCCCUCCUAAGGAGAAGACUCCGGGUUCGAGUCCCGUACGGAACG [C4G G48C],0.822
15,GUUGCGUUGGCGUAAUGGUAACGCGUCUCCCUCCUAAGGAGAAGACUGCGGGUUCGAAUCCCGUACGGAACG [C4G G58A],1.05
16,GUUGCGUUGGCGUAAUGGUAACGCGUCUCCCUCCUAAGGAGAAGACUGCGGGUUCGACUCCCGUACGGAACG [C4G G58C],1.1
17,GUUGCGAUGGCGUAAUGGUAACGCGACUCCCUCCUAAGGCGGAGACUGCGGGUUCGACUCCCGUACGGAACG [C4G U7A U26A A40C A42G G58C],≤ 0.5
18,GUUGCGUUGGCGUAAUGGUAACGCGUCUCCCUCCUAAGGAGAAGACUGCGGGUUCCAGUCCCGUACGGAACG [C4G G56C],0.699
19,GUUGCGGUGCCGUAAUGGUAACGCGUCUCCCUCCUAACGAGAAGACUGGGGGUUCGAGUCCCGUACGGCACG [C4G U7G G10C G38C C49G A69C],≤ 0.5

row,Variant,yeast fitness
1,GUUGCGGUGGCCUAAUGGUUACGCGUCUCCCUCAUAAGGACAAGCCAGCGGGUUAGAGUCCCGUACGGAACG [C4G U7G G12C A20U C34A G41C A45C U47A C55A],≤ 0.5
2,GUUGCGUUGGCGUAAUGGUAACGCGUCUCCCUCCUAAGGAGAAGACUGCGGGUUCGAGUCCCGUACAGCACG [C4G G67A A69C],≤ 0.5
3,GUUGCGUUGGCGUAAUGGUAACGCGUCUCCCUCCUAAGGAGAAGACUGCGGGUUCGAAUCCCGAACGGAACG [C4G G58A U64A],≤ 0.5
4,GUUGCGAUGGCGUAAUGGUAACGCGACUCCCUCCUAAGGCGGAGACUGCGGGUUCGACUCCCGUACGAAACG [C4G U7A U26A A40C A42G G58C G68A],≤ 0.5
5,GUUGCGGUGCCGUAAUGGUAACGUGUCUACCUCCUAAGGAGAAGUGAGCAGGUUCGAGUCCCGGACGGAACG [C4G U7G G10C C24U C29A A45U C46G U47A G50A U64G],≤ 0.5
6,GUUGCGAUGGCGUAAUGGUAACGCGUCUCCGUCCUAAGGAGAAGACUGCGGGUUCGAGACCCGUACGGAACG [C4G U7A C31G U59A],≤ 0.5
7,GUUGCGUUGGCGUAAUGGUAACGCGUCUCCCUCCUAAGGAGAAGACUCCGCGUUCGUGUCCCGUACGCAACG [C4G G48C G51C A57U G68C],0.55
8,GUUGCGUUGGCGUAAUGGUAACGCGUCUCCCUCCUAAGGAGAAGACUGCCGGUUGGAGUCCGGUACGGAACG [C4G G50C C55G C62G],≤ 0.5
9,GUUGCGUCGGCGUACUGGUAACGCGUCUCCAUCCUUCGGAGAAGACUGCGGGUUCGAGUACCGUGCGGGACG [C4G U8C A15C C31A A36U A37C C60A A65G A69G],≤ 0.5
10,GUUGCGGUGGCGUAAUGGUAACGCGUCUCCUUCCUAAGGAGAAGACUGCGGGUUCGAGUCCCGUUCGGAACG [C4G U7G C31U A65U],≤ 0.5
11,GUUGCGUUGGCGUAAUGGUAACGCGUCUCCCUCCUAAGGAGAAGACUCCGGGUUCGAGUCCCGUACCGAACG [C4G G48C G67C],0.542
12,GUUGCGUCGGCGUAAUGGUAACGGGUCUCCCUCCUAAGGAGCAGACUGCGGGUUCGAGUCCCGUACAGAACG [C4G U8C C24G A42C G67A],0.558
13,GUUGCGGUGGCGUAAUGGUAACGCGUCUCCCUCCUAAGGAGAAGACUGCGGGUUCGAGGCCCCUACGGAACG [C4G U7G U59G G63C],≤ 0.5
14,GUUGCGCUGGCGUAAUGGUAACGUGUCUCCCUCCUAAGGAGAAGACUGCGGGUUCGAGUCCCGUGCGGAACG [C4G U7C C24U A65G],0.857
15,GUUGCGUUGGCGUAAUGGUAACGCGUCUCCCUCCUAAGGAGAAGACUGCGGGUUCGAGUCCCCUACGGAACG [C4G G63C],0.622
16,GUUGCGUUGGCGUAAUGGUAACGCGUCUCCCUCCUAAGGAGAAGACUGCGCGUUCGAGUCCCGUACGGAACG [C4G G51C],0.647
17,GUUGCGGUGGCCUAAUGGUUACGCGUCGCCCUCCUAAGGAGAAGACUGCGGGUUCGAGUCCCGUACGGAACG [C4G U7G G12C A20U U28G],≤ 0.5
18,GUUGCGUAGGCAUAAUGGUAACGCGUCUCCCUCCUAAGGAGAAGACUGCGGGUUCGGGUCCCGUACGGAACG [C4G U8A G12A A57G],≤ 0.5
